Calls of active or inactive are those of the source. The calls are words filed in the database; no cut-off is given here.
How the values were obtained:
MDA-MB-453 [1] = assay: Cytotoxicity against human MDA-MB-453 cells assessed as decrease in oxygen consumption at 20 uM by Clark-type oxygen electrode analysis; assay type: functional, cell-based
Procedure, shortened: (§1)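 After 3 h exposure to 20 μM compound or DMSO, cells trypsinized, PBS-washed, pelleted; 5×10⁶ cells in 0.8 mL PBS with 10% FCS placed in a Clark-type oxygen electrode chamber to measure O2 consumption; duplicate experiments.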

MCF7 [2] = assay: Cytotoxicity against DCFDA-treated human MCF7 cells assessed as increase in ROS production […] by flow cytometric analysis; assay type: functional, cell-based
Procedure, shortened: (§2)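 Cells preloaded with 5μM carboxy-DCFDA for 30 min, then exposed to 20 μM compound or DMSO for 2 h, collected and analysed by flow cytometry (488 nm excitation, 530 nm emission); percentage of fluorescent cells vs DMSO; triplicate samples, two separate experiments.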

MDA-MB-453 [3] = assay: Growth inhibition of human MDA-MB-453 cells by trypan blue exclusion assay; assay type: functional, cell-based
Procedure, shortened: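 Viability counted by trypan blue exclusion; cells grown at 1×10⁵ cells/mL, counts done in triplicate, mean ± SD relative to DMSO.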

MDA-MB-453 [4] = assay: Antiproliferative activity against human MDA-MB-453 cells assessed as decrease in ATP level in viable cells at 10 uM after 4 hrs by CellTiter-Glo luminescent assay relative to control; assay type: functional
Procedure, shortened: (§3)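 10,000 cells per well, treated in sextuplet with DMSO or 5, 10, 20 or 50 μM for 4 h. ATP read by CellTiter-Glo luminescence, normalized to average count of viable trypan-blue-excluding cells per condition, expressed relative to DMSO.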

MCF7 [5] = assay: Antiproliferative activity against human MCF7 cells assessed as cell survival at 50 uM by trypan blue exclusion assay relative to control; assay type: functional; conditions: read-out: Survival
Procedure, shortened: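 MCF-7 cells kept in DMEM with 10% fetal bovine serum and 1% antibiotics at 37°C, 5% CO2, grown at 1×10⁵ cells/mL. Cells were exposed to DMSO vehicle or DMSO-dissolved compound. Viability was scored by trypan blue exclusion cell counts, done in triplicate and given as mean ± SD. Survival was expressed relative to the DMSO control.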

MCF7 [6] = assay: Cytotoxicity against human MCF7 cells assessed as decrease in oxygen consumption at 20 uM by Clark-type oxygen electrode analysis; assay type: functional, cell-based; procedure, shortened: as §1
MDA-MB-453 [7] = assay: Antiproliferative activity against human MDA-MB-453 cells after 4 hrs by MTT assay; assay type: functional, cell-based
Procedure, shortened: (§4)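 Cells in DMEM with 10% FBS and 1% antibiotics, 37°C, 5% CO2; equal numbers plated in three or more replicates, attached overnight, then exposed to 5, 10, 20 or 50 μM (DMSO vehicle) in complete medium for 4 h. Then 0.5 mg/ml MTT for 1 h, medium replaced with PBS, absorbance at 570 nm minus 690 nm background; compared to DMSO.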

MCF7 [8] = assay: Antiproliferative activity against human MCF7 cells assessed as decrease in ATP level in viable cells after 4 hrs by CellTiter-Glo luminescent assay relative to control; assay type: functional, cell-based; procedure, shortened: as §3
MCF7 [9] = assay: Antiproliferative activity against human MCF7 cells after 4 hrs by MTT assay; assay type: functional, cell-based; procedure, shortened: as §4
MDA-MB-453 [10] = assay: Cytotoxicity against DCFDA-treated human MDA-MB-453 cells assessed as increase in ROS production after 30 mins by flow cytometric analysis; assay type: functional; procedure, shortened: as §2
MDA-MB-453 [11] = assay: Antiproliferative activity against human MDA-MB-453 cells assessed as decrease in ATP level in viable cells at >20 uM after 4 hrs by CellTiter-Glo luminescent assay relative to control; assay type: functional, cell-based; procedure, shortened: as §3
MDA-MB-453 [12] = assay: Antiproliferative activity against human MDA-MB-453 cells assessed as decrease in ATP level in viable cells at 20 uM after 4 hrs by CellTiter-Glo luminescent assay relative to control; assay type: functional; procedure, shortened: as §3

| Compound | Activity (MDA-MB-453 [1]) | Activity (MCF7 [2]) | IC50 (MDA-MB-453 [3]) [µM] | Activity (MDA-MB-453 [4]) | viability at 50 µM (MCF7 [5]) [%] | Activity (MCF7 [6]) | Activity (MDA-MB-453 [7]) | Activity (MCF7 [8]) | Activity (MCF7 [9]) | Activity (MDA-MB-453 [10]) [%] | Activity (MDA-MB-453 [11]) | Activity (MDA-MB-453 [12]) [%] |
| --- | --- | --- | --- | --- | --- | --- | --- | --- | --- | --- | --- | --- |
| CC(C)=CCC[C@]1(C)C=Cc2c(ccc3c2C(=O)C(O)=C(C2=C(Cl)C(=O)c4ccccc4C2=O)C3=O)O1 | Active | inactive | 34 | inactive | 85 | inactive | Dose-dependent effect | inactive | inactive | 50 | inactive | 27 |
| COc1ccc2c(c1)C(=O)C(C1=C(Cl)C(=O)c3ccccc3C1=O)=C(O)C2=O | Active | inactive | 17 | 37% | 83 | inactive | Dose-dependent effect | inactive | inactive | 50 | inactive | 60 |
| O=C1C(O)=C(C2=C(Cl)C(=O)c3ccccc3C2=O)C(=O)c2ccccc21 | Active | inactive | 15 | 53% | 80 | inactive | Dose-dependent effect | inactive | inactive | 50 | inactive | 60 |

From ChEMBL document CHEMBL1926559, “Metabolic and electrochemical mechanisms of dimeric naphthoquinones cytotoxicity in breast cancer cells” (Bioorg Med Chem, 2011)
